# Sampled rows, rich in hits. Any-hit rate of the full collection: about 1.4%.
# NS3 helicase inh = inhibitors of Hepatitis C virus NS3 helicase; NS3 helicase DNA unwinding, Cy5 molecular beacon fluorescence; inhibition, % at 10.9 µM; 290,000 tested, 0.56% active; AID 1800;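 active means inhibition above the mean of all tested compounds plus 3 SD, set per campaign, cut at about 35% in these data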
#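 System: HCV NS3 helicase fragment; control set: DMSO and thioflavine S; technique: Cy5 fluorescence at 0 and 60 min, beacon hairpin quenching; reagent: beacon DNA duplex substrate plus ATP; replicates: singlicate; schedule: 1 h reaction at 25 °C, ATP-initiated; medium: MOPS buffer pH 6.5 with MgCl2, DTT, Tween20, BSA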
# HCV core dimer = blocks dimerization of HCV core protein; TR-FRET GST/Flag-core106 dimerization, 1536-well; inhibition, % at 5 µM; 300,000 tested, 0.33% active; AID 1899;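 active means inhibition above the mean of all tested compounds plus 3 SD, set per screening campaign, cut at about 45% in these data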
#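 Assay system: GST-tagged and Flag-tagged HCV core protein residues 1-106 / Times: compound-protein-antibody incubation 4 h at 22.5 °C / Signal: time-resolved FRET, ex 340 nm, em 617 and 671 nm / Evaluation: % inhibition based on acceptor/donor emission ratio / Benchmarks: wells lacking GST-core106 and wells with excess unlabelled core106 / Repeats: singlicate, one well per compound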
# ZTA DNA inh = ZTA (EBV) inhibition in EBNA-1 counter-screen. 320,000 tested, 0.15% active. inhibition, % at 11 µM. ZTA-DNA binding, fluorescence polarization. P03206; in the data active means inhibition above about 33%
# Target sequence (P03206 whole entry, looked up): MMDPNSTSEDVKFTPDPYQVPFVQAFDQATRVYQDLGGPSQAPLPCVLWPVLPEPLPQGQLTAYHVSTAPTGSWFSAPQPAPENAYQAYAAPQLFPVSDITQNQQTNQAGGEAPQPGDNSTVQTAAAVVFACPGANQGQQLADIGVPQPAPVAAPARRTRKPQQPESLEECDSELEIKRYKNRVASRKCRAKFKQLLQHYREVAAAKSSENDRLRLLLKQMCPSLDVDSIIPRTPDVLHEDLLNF
# EBNA-1 inhibitor = blocks EBNA-1 binding to DNA; EBNA-1 DNA binding, fluorescence polarization; inhibition, % at 14.8 µM; 300,000 tested, 0.34% active; AID 1950; in the data active means inhibition above about 28%
# SUMO HTRF inh = blocks human SUMOylation mediated by UBC9; HTRF SUMOylation assay, SAE1/SAE2 + UBC9, in vitro; inhibition, % at 35 µM; 290,000 tested, 0.36% active; P63279; AID 2006; in the data active means inhibition above about 50%, passing the limit was not always enough; inconclusive means no clear call, values can overlap the other calls
# Target sequence (P63279 whole entry, looked up): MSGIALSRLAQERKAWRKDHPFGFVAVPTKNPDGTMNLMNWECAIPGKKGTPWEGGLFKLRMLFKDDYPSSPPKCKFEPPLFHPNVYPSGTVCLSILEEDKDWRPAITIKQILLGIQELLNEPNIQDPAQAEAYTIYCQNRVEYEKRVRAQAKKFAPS
# NS3 hel confirm = HCV NS3 helicase inhibition, confirmation assay; 1,600 tested, 31% active; NS3 helicase DNA unwinding, Cy5 molecular beacon fluorescence; AID 1943; inhibition, % at 10.9 µM; shares compounds with NS3 helicase inh;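 active means inhibition above the mean of all tested compounds plus 3 SD, cutoff set per campaign, cut at about 36% in these data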
# DNA FID counter = intercalator displacement, NS3 helicase counter-screen; shares compounds with NS3 helicase inh; DNA fluorescent intercalator displacement, fluorescence; inhibition, % at 7.9 µM; 1,600 tested, 4% active; AID 1945; in the data active means inhibition above about 37%;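 further: higher means more displacement of ethidium bromide from the DNA hairpin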
# DNA FID DR = displaces fluorescent intercalator from DNA, HCV helicase counter-screen; 120 tested, under 10 active; AID 2172; IC50, µM; shares compounds with NS3 helicase inh; fluorescent intercalator displacement from DNA, fluorescence; call rule not given here
# Hits are given with their value; i = inactive; ? = inconclusive; nt = not tested or not shown.
SMILES,NS3 helicase inh,HCV core dimer,ZTA DNA inh,EBNA-1 inhibitor,SUMO HTRF inh,NS3 hel confirm,DNA FID counter,others
O=c1c(C(c2ccc(Cl)cc2)c2c(O)nc3n(c2=O)CCS3)c(O)nc2n1CCS2,47,i,i,i,i,i,i,
Cc1ccc(-c2nc3ccc([N+](=O)[O-])cc3[nH]2)cc1,i,i,i,i,i,nt,nt,
O=C(NC1CCCC1)c1ccc2nc(-c3ccco3)c(-c3ccco3)nc2c1,37,i,i,i,51,115,i,DNA FID DR=i
CC(=O)Cc1nsc(NC(=O)c2ccc(COc3ccccc3Cl)o2)n1,i,i,i,i,i,nt,nt,
CCCCN1Cc2c(nc3cc(-c4ccco4)[nH]n3c2=O)C1=O,49.0,i,i,i,92.1,i,i,
COc1ccc2[nH]c(=O)c(-c3nnn(-c4ccc(Cl)c(Cl)c4)n3)cc2c1,nt,i,i,i,nt,nt,nt,
Cc1c(NC(=O)COC(=O)c2ccccc2Cl)c(=O)n(-c2ccccc2)n1C,108,i,i,i,i,i,i,
O=C(O)CN1C(=O)/C(=C\c2cc(Br)ccc2OCc2ccc(Cl)cc2Cl)SC1=S,75.8,i,i,i,i,85.6,52.3,
CCS(=O)(=O)c1ccc(OC)c(N=Nc2ccc(O)c3ncccc23)c1,i,i,i,i,i,nt,nt,
COc1c(N2CCN(C(=S)NCc3ccccc3)C(C)C2)c(F)cc2c(=O)c(C(=O)O)cn(C3CC3)c12 (stereo not drawn),40,i,i,i,i,42,i,DNA FID DR=i
N/C(CC(=O)Nc1cc(C(F)(F)F)ccc1Cl)=N\O,i,i,i,i,i,i,i,
COc1ccc(N2CC(C(=O)Nc3nnc(SCC(=O)NCC4CCCO4)s3)CC2=O)cc1 (stereo not drawn),i,i,i,i,i,nt,nt,
CCOC(=O)c1c(N)sc2c1CCC(C)C2 (stereo not drawn),42.8,i,i,i,i,i,i,
CC(C)(C)c1ccc(S(=O)(=O)/N=C2\C=C(NS(=O)(=O)c3ccccc3)C(=O)c3ccccc32)cc1,43,i,i,i,i,82,60,
C=CCOC(=O)C1=C[C@@H](c2csc3ccccc23)[C@H](CCCO)[C@@H](OCC)O1,nt,i,i,i,nt,nt,nt,
O=C(NCC(=O)N1CCN(C(=O)c2ccco2)CC1)c1ccc(Br)cc1,i,i,i,i,i,nt,nt,
Cc1cc(C)n(-c2ccc(C(=O)OCC(=O)c3ccc(Br)s3)cc2)n1,50,i,i,i,i,i,i,
CCOc1cc(C(=O)Nc2ccc(N3CCN(S(C)(=O)=O)CC3)cc2)cc(OCC)c1OCC,39,i,i,i,i,i,i,
O=C(NCCO)c1ccc2nc(-c3ccco3)c(-c3ccco3)nc2c1,i,i,i,i,?,nt,nt,
O=C(Nc1ccc(Nc2ccncc2)cc1)c1ccc(Nc2ccnc3ccc([N+](=O)[O-])cc23)cc1,53,nt,nt,nt,69,78,103,
O=C1/C(=C\c2cc(Cl)c(O)c(Cl)c2)SC(=S)N1Cc1ccccc1,40.5,nt,nt,nt,i,66.3,i,
O=C(NNC1CC(=O)N(c2ccccc2)C1=O)c1ccc(COc2ccccc2Cl)o1 (stereo not drawn),60.1,i,i,i,i,i,i,
O=C(O)/C(=C\c1ccco1)NC(=O)c1cccc2ccccc12,53.2,i,i,i,i,i,i,
N#CC1=C(N)OC2=C(C(=O)CC(c3ccco3)C2)C1c1ccc(OCc2c(F)cccc2Cl)cc1 (stereo not drawn),i,i,i,i,i,nt,nt,
CC(C)C[C@@]12C(=O)N(c3ccc(Br)cc3)C(=O)N1[C@H](c1ccc(Br)cc1)[C@@H]1C(=O)N(C(C)(C)C)C(=O)[C@@H]12,i,i,i,i,i,nt,nt,
SMILES,NS3 helicase inh,HCV core dimer,ZTA DNA inh,EBNA-1 inhibitor,SUMO HTRF inh,NS3 hel confirm,DNA FID counter,others
Cc1ccc(/C=C2/SC(=O)NC2=S)o1,53,nt,nt,nt,i,38,i,
CC(=O)c1cccc(Nc2nc(-c3cccnc3)cs2)c1,44,nt,nt,nt,i,i,i,
O=C(O)CN1C(=O)/C(=C\c2ccccc2OCc2ccc(Cl)cc2)SC1=S,42.6,i,i,i,i,69.9,i,
Cc1ccc(Nc2cccccc2=O)cc1,45,i,i,i,i,i,i,
Cc1ccc(OCc2n[nH]c(=S)n2-c2ccc(Br)cc2)cc1,37,i,i,i,i,i,i,
CCCCOc1ccc(C(=O)Nc2ccc(S(=O)(=O)Nc3onc(C)c3C)cc2)cc1,40,i,i,i,i,54,i,
O=C1CC(c2ccco2)CC(O)=C1C=Nc1cc(Cl)ccc1O (stereo not drawn),42,i,i,i,i,i,i,
O=C(O)CCc1ccc(-c2ccc(Cl)cc2)n1Cc1ccco1,36,i,i,i,i,68,i,
CCOc1ccc(-n2nc3ccc(N)cc3n2)cc1,44.1,nt,nt,nt,i,i,i,
O=C(COc1ccc2c(-c3ccccc3)cc(=O)oc2c1)NC1CCS(=O)(=O)C1 (stereo not drawn),nt,nt,i,nt,nt,nt,nt,
CN(C)S(=O)(=O)c1cccc(NC(=S)N/N=C/c2ccc(O)c(O)c2O)c1,40.6,nt,nt,nt,51.8,i,50.0,
Cc1c(Cl)cccc1NS(=O)(=O)c1ccc2c(c1)C1C=CCC1C(c1ccc(C(=O)O)cc1)N2 (stereo not drawn),39,i,i,i,97,55,43,
C=CCN1C(=O)/C(=C\C(C)=C\c2ccccc2)SC1=S,i,i,i,i,i,nt,nt,
CCc1cc(=O)oc2cc(C)c(CN3CCCC3)c(O)c12,39.3,85.6,i,i,i,i,i,
Cc1ccc(S(=O)(=O)/N=C2/NC(=O)/C(=C\c3ccco3)S2)cc1,38,i,i,i,i,67,i,
COc1ccc(OC)c(S(=O)(=O)n2ccnc2C(C)C)c1,i,i,i,i,i,nt,nt,
Cc1ccc(OCc2nnc(SCC(=O)N3C(C)CCCC3C)o2)cc1 (stereo not drawn),i,i,i,i,i,nt,nt,
Cc1c2n(c3ccccc13)CCN(C)C2,nt,i,i,i,nt,nt,nt,
O=C(CCl)c1ccc2[nH]c(=O)oc2c1,i,i,i,i,i,nt,nt,
Cc1cccn2c(=O)c3cc(S(=O)(=O)c4ccc(F)cc4)c(=N)n(Cc4ccco4)c3nc12,i,i,i,i,i,nt,nt,
O=C(CCNC(=O)N1CC(=O)Nc2ccccc21)Nc1cccc(Cl)c1,i,i,i,i,i,nt,nt,
O=c1c2ccccc2nc(/C=C/c2cccnc2)n1CCc1ccccc1,i,i,i,i,i,nt,nt,
Cc1ccc(C)c(N2CCN(C(=O)c3ccc4nc(-c5ccco5)c(-c5ccco5)nc4c3)CC2)c1,37,i,i,i,i,76,i,DNA FID DR=i
Cc1ccc(-n2c(SCC(=O)O)nc3sc4c(c3c2=O)C(C)CCC4)cc1 (stereo not drawn),55.4,i,i,i,i,65.6,i,

# Screening results from PubChem BioAssay.
